Measured values published in paper PMC11219355 (Heliyon, 2024).

Assays:
[1] = system: Cutibacterium acnes (DMST 14916); assay: Antibacterial growth inhibition; format: cell-based; settings: C. acnes; antibiotic 500 μg/mL; 37 °C, 18–22 h, OD600
Outline: (§1)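 Inocula: C. acnes grown anaerobically in Schaedler broth at 37 °C for 72 h and adjusted to OD600 0.1. S. aureus and MRSA single colonies grown in nutrient broth at 37 °C for 18 h and adjusted to OD600 0.001. Suspensions were mixed 1:1 with peptide (1000 μg/mL) or ampicillin/clindamycin (500 μg/mL) solutions. Untreated culture served as 0 % inhibition. Three repeats, mean ± SD.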

[2] = system: methicillin-resistant Staphylococcus aureus (MRSA) (DMST 20646); assay: Antibacterial growth inhibition; format: cell-based; settings: antibiotic 500 μg/mL, 37 °C, 18–22 h, OD600
Outline: as §1

[3] = system: Staphylococcus aureus (ATCC 25923); assay: Antibacterial growth inhibition; format: cell-based; settings: S. aureus; antibiotic 500 μg/mL; 37 °C, 18–22 h, OD600
Outline: as §1

[4] = system: C. acnes, S. aureus and MRSA; assay: Antibacterial growth inhibition, stated as one range over the three strains; format: cell-based, Cutibacterium acnes; Staphylococcus aureus; settings: peptide 1000 μg/mL
Outline: as §1

[5] = system: RAW 264.7 cells; assay: RAW 264.7 cytotoxicity assay; format: cell-based, Murine; settings: RAW 264.7, MTT, peptide 1000 μg/mL, 24 h
Outline: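 Murine macrophages were grown in DMEM plus 10 % heat-inactivated FBS and 1 % antibiotic-antimycotic (37 °C, 5 % CO2) and seeded overnight at 2 × 10⁴ cells/well. Peptide was added at 1000 μg/mL final for 24 h. MTT was added at 0.5 mg/mL final in fresh medium for 30 min. Formazan was dissolved in DMSO and read at OD570. Viability was expressed versus untreated cells. Three repeats, mean ± SD.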

| Molecule | growth inhibition [1] | growth inhibition [2] | growth inhibition [3] | relative antibacterial potency among the 8 peptides, in words [4] | reduction in cell viability [5] |
| --- | --- | --- | --- | --- | --- |
| CC1(C)S[C@@H]2[C@H](NC(=O)[C@H](N)c3ccccc3)C(=O)N2[C@H]1C(=O)O [ampicillin] | 92.92% | 100.00% | 97.85% | – | – |
| CCC[C@@H]1C[C@@H](C(=O)N[C@@H]([C@H]2O[C@H](SC)[C@H](O)[C@@H](O)[C@H]2O)[C@H](C)Cl)N(C)C1 [clindamycin] | 100.00% | 51.86% | 96.35% | – | – |
| IIDVKMLS [IS8] | – | – | – | least potent peptide | – |
| RKLLEGEE [RE8] | – | – | – | – | ~15% |
